The values that follow come from ChEMBL document CHEMBL2034819, “β-Lapachone analogs with enhanced antiproliferative activity” (Eur J Med Chem, 2012).

Structures are written as SMILES. Active and inactive are the calls of the source. No cut-off for these calls is given here.

In general, GI50 refers to the concentration that inhibits growth by half. Lower therefore signals greater sensitivity of the cells.

The subject of data set [1] is HeLa. Briefly: Growth inhibition of human HeLa cells by SRB assay. In kind it is functional. In a few lines: (§1)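 Cells kept in RPMI 1640 with 5% heat-inactivated FCS and 2 mM L-glutamine. Plated at 10 000 (HBL-100, SW1573), 15 000 (HeLa) or 20 000 (WiDr) cells/well. Drug added on day 1, in triplicate, over 1–100 µM with 0.25% DMSO final. Exposure 48 h. Cells TCA-fixed 60 min at 4 °C, then SRB-stained, OD 492 nm, background-corrected. GI50 reported.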
In general terms: Sulforhodamine B stains cellular protein and so reports cell mass.

Data set [2] has as its system WiDr. The data set can be described thus: Growth inhibition of human WiDr cells by SRB assay. In kind it is functional. In short, it runs like this: as §1
Data set [3] relates to HBL-100. The data set can be described thus: Growth inhibition of human HBL100 cells by SRB assay. Type of data set: functional. In a few lines: as §1
Data set [4] has as its system SW1573. Briefly: Growth inhibition of human SW1573 cells by SRB assay. Type of data set: functional. In a few lines:
as §1

Data set [5] concerns the target DNA topoisomerase 2-alpha (Homo sapiens) (UniProt P11388). The data set can be described thus: Inhibition of human topoisomerase 2alpha-mediated kDNA decatenation.
For data set [6], the system named is SW1573. Briefly: Cell cycle arrest in human SW1573 cells assessed as accumulation at G2/M phase after 24 hrs by flow cytometric analysis. In kind it is functional, cell-based. In a few lines:
(§2)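 Cells seeded at 2.5–5 × 10^5 per well and treated after 24 h at two concentrations per agent for a further 24 h. Harvested, then fixed in ice-cold 70% EtOH overnight. Treated with DNase-free RNase at 37 °C for 30 min and stained with PI. DNA content read by flow cytometry on 20 000 cells/sample. G0/G1, S and G2/M fractions gated.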

In data set [7] the test system is HeLa. The data set can be described thus: Induction of apoptosis in human HeLa cells assessed as PARP cleavage at 3 uM after 24 hrs by immunoblot analysis. Type of data set: functional, cell-based. In a few lines: (§3)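 HeLa cells exposed to 3 µM for several time intervals. Lysed in Tris pH 8.0/NP-40 buffer with protease and phosphatase inhibitors, and debris pelleted. Proteins resolved by SDS-PAGE and blotted to PVDF. Probed for PARP-1, procaspase 3, cyclin A, cyclin E, MRE11, p-Chk2 and γ-H2AX, with α-tubulin as loading control. HRP secondaries with luminol/p-iodophenol detection.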
On the technique in general: In western blotting, separated proteins are transferred to a membrane and probed.

Data set [8] has as its system WiDr. Briefly: Cell cycle arrest in human WiDr cells assessed as accumulation at G2/M phase after 24 hrs by flow cytometric analysis. In kind it is functional, cell-based. In a few lines: as §2
Background: A flow cytometer gives signals particle by particle.

Data set [9] deals with HeLa. Briefly: Cell cycle arrest in human HeLa cells assessed as accumulation at S phase after 24 hrs by flow cytometric analysis. In kind it is functional, cell-based. In short, it runs like this:
as §2

Data set [10] has as its system HeLa. The data set can be described thus: Cell cycle arrest in human HeLa cells assessed as accumulation at G2/M phase after 24 hrs by flow cytometric analysis. In kind it is functional, cell-based. In a few lines: as §2
For data set [11], the system named is HeLa. Briefly: Induction of apoptosis in human HeLa cells assessed as caspase 3 cleavage at 3 uM after 24 hrs by immunoblot analysis. Type of data set: functional, cell-based. In a few lines: as §3
The test system of data set [12] is HeLa. Briefly: Induction of intracellular reactive oxygen species production in human HeLa cells at 3 uM after 3 hrs DCFH-DA staining-based flow cytometric analysis relative to control. In kind it is functional. In a few lines:
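HeLa cells seeded at 3 × 10^5 per well and treated 24 h later at 3 µM for 3 h. Co-incubated with 5 µM DCFH-DA for 1 h at 37 °C. DCF fluorescence read by flow cytometry on 10 000 cells/sample and compared with untreated cells. H2O2 (500 µM) served as positive control.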

In data set [13] the test system is HBL-100. Briefly: Cell cycle arrest in human HBL100 cells assessed as accumulation at S phase after 24 hrs by flow cytometric analysis. In kind it is functional, cell-based. In a few lines:
as §2

The test system of data set [14] is HeLa. The data set can be described thus: Induction of DNA damage in human HeLa cells assessed as increase in chk2 phosphorylation at 3 uM after 24 hrs by immunoblot analysis. Type of data set: functional, cell-based. In short, it runs like this: as §3
Data set [15] deals with SW1573. Briefly: Cell cycle arrest in human SW1573 cells assessed as accumulation at S phase after 24 hrs by flow cytometric analysis. Type of data set: functional, cell-based. In a few lines: as §2
Data set [16] deals with HBL-100. The data set can be described thus: Cell cycle arrest in human HBL100 cells assessed as accumulation at G2/M phase after 24 hrs by flow cytometric analysis. Type of data set: functional, cell-based. In short, it runs like this:
as §2

Data set [17] deals with WiDr. The data set can be described thus: Cell cycle arrest in human WiDr cells assessed as accumulation at S phase after 24 hrs by flow cytometric analysis. In kind it is functional, cell-based. In a few lines: as §2
For data set [18], the system named is HeLa. Briefly: Induction of DNA damage in human HeLa cells assessed as increase in gamma-H2AX phosphorylation at 3 uM after 24 hrs by immunoblot analysis. Type of data set: functional, cell-based. In short, it runs like this: as §3
Data set [19] concerns HeLa. The data set can be described thus: Increase in cyclin A expression in human HeLa cells at 3 uM after 24 hrs by immunoblot analysis. In kind it is functional, cell-based. In short, it runs like this:
as §3

Data set [20] is described as follows: Cytotoxicity against mouse erythrocytes assessed as lytic effect. Type of data set: cell-based. To be noted: erythrocyte.
Data set [21] deals with HeLa. Briefly: Decrease in cyclin E expression in human HeLa cells at 3 uM after 24 hrs by immunoblot analysis. In kind it is functional, cell-based. In a few lines:
as §3

Data set [22] concerns HeLa. Briefly: Increase in MRE11A expression in human HeLa cells at 3 uM after 24 hrs by immunoblot analysis. Type of data set: functional, cell-based. In a few lines: as §3

Sequence of DNA topoisomerase 2-alpha (Homo sapiens) (P11388 whole entry): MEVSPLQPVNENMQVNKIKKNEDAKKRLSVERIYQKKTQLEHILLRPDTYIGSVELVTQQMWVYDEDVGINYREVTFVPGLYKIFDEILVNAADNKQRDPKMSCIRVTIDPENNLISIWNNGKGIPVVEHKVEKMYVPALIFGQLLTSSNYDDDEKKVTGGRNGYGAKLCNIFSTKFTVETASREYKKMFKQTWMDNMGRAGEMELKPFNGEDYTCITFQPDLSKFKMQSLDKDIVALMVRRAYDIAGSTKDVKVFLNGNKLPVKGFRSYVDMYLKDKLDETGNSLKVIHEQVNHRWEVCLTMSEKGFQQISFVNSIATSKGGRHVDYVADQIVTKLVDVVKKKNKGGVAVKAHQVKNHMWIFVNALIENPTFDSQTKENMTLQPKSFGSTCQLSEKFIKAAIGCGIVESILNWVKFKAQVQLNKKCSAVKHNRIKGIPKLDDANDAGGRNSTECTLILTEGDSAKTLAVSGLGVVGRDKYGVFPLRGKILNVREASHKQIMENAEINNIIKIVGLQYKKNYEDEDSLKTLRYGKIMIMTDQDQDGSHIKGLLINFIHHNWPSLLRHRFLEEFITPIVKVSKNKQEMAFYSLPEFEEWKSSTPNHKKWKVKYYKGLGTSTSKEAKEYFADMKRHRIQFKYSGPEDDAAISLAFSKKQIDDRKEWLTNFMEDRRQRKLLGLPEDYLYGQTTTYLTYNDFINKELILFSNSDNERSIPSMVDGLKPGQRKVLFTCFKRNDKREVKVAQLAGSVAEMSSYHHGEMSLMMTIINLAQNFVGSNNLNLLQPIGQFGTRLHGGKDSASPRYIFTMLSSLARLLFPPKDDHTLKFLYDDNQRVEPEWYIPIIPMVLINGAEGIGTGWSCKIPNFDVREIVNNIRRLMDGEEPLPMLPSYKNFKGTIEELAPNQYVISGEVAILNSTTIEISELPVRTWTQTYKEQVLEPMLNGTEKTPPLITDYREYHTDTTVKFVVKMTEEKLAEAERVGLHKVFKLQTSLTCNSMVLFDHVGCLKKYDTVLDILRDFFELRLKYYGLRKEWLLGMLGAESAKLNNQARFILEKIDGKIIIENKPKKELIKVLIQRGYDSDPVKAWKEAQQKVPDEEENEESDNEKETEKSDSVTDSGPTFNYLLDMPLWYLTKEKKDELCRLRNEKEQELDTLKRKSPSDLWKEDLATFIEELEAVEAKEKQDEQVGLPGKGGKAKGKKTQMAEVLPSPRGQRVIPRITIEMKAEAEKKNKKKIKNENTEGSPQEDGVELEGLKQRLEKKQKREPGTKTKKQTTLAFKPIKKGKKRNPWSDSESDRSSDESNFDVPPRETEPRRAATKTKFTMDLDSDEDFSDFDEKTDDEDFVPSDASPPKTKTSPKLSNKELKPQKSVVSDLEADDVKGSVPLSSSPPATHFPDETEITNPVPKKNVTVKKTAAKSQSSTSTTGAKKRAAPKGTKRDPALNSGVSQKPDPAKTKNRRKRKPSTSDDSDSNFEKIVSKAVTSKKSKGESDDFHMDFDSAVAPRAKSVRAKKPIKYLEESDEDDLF

Turning to `COc1ccc2c(c1)C(=O)C(O)=C(CC=C(C)C)C2=O`, the GI50 in data set [1] came out at 18000 nM; in [2], 68000 nM; in data set [3], 19000 nM; in [4] it was 17000 nM.

For the compound `COc1cccc2c1C(=O)C(=O)C1=C2OC(C)(C)CC1`, the GI50 is 5100 nM in [1], 86000 nM in data set [2], 2700 nM in data set [3] and 1400 nM in data set [4].

Consider `COc1cccc2c1C(=O)C1=C(OC(C)(C)CC1)C2=O`, for which the GI50 in [1] is over 100000 nM; in [2] it was over 100000 nM; in data set [3], 28000 nM; in data set [4], over 100000 nM.

Regarding `CC1(C)CCC2=C(O1)c1cccc(O)c1C(=O)C2=O`, in [5], the inhibition result was “inactive”. For the same compound, the GI50 was 210 nM in data set [1], 2000 nM in data set [2], 36 nM in data set [3] and 29 nM in data set [4]. In addition, the Activity entry in data set [6], in [8], in [9], in data set [10], in [13] and in [15] was “Dose-dependent effect” each time. Moreover, the Activity entry in data set [16] was “Dose-dependent effect”; in data set [17], “Dose-dependent effect”; in data set [20], “Non-toxic”. The result in data set [7] and in data set [11] was inactive. Further, the “fold change (FC)” value in data set [12] is on record as 6. The result in [14], in [18], in data set [19], in data set [21] and in [22] was Active.

As to `CC1(C)CCC2=C(O1)c1ccccc1C(=O)C2=O` [LAPACHONE], the inhibition entry in data set [5] was “inactive”. In addition, the GI50 in data set [1] was determined as 1000 nM; in [3] it was 380 nM; in data set [4], 840 nM. The Activity entry in data set [6], in data set [8], in [9], in data set [10], in data set [13] and in [15] was “Dose-dependent effect” throughout. Further, the Activity entry in data set [16] and in [17] was “Dose-dependent effect” each time.

For the compound `CC1(C)CCC2=C(O1)c1ccc(O)cc1C(=O)C2=O`, the GI50 in data set [1] is 2500 nM; in data set [2], 21000 nM; in [3], 2300 nM; in data set [4], 2300 nM.

Turning to `COc1ccc2c(c1)C(=O)C(=O)C1=C2OC(C)(C)CC1`, the 50% growth inhibitory concentration (GI50) in data set [1] is 1700 nM; in data set [2], 27000 nM; in data set [3] it was 410 nM; in data set [4] it was 450 nM.

Take `CC1(C)CCC2=C(O1)c1cccc(OC(=O)C(C)(C)C)c1C(=O)C2=O`: the GI50 in data set [1] came to 1600 nM; in [2] it was 2100 nM; in data set [3], 180 nM; in data set [4], 230 nM.

In the case of `COc1cccc2c1C1=C(CCC(C)(C)O1)C(=O)C2=O`, the GI50 in data set [1] worked out at 1800 nM; in data set [2], 2100 nM; in data set [3] it was 690 nM; in data set [4] it was 460 nM.

In the case of `COc1cccc2c1C(=O)C(CC=C(C)C)=C(O)C2=O`, the GI50 was 30000 nM in data set [1], over 100000 nM in data set [2], 22000 nM in data set [3] and 26000 nM in data set [4].

Turning to `CC1(C)CCC2=C(O1)c1c(O)cccc1C(=O)C2=O`, in [5], the inhibition entry was “inactive”. In addition, the 50% growth inhibitory concentration (GI50) in data set [1] is 1100 nM; in [2] it was 1900 nM; in [3], 620 nM; in [4], 360 nM. Moreover, the Activity entry in data set [6], in data set [8], in data set [9], in data set [10], in [13] and in data set [15] was “Dose-dependent effect” throughout. For the same compound, the Activity result in data set [16] and in data set [17] was “Dose-dependent effect” throughout.

Turning to `COc1ccc2c(c1)C(=O)C1=C(CCC(C)(C)O1)C2=O`, the GI50 in data set [1] was found to be 40000 nM; in data set [2] it was 82000 nM; in data set [3], 28000 nM; in data set [4], 27000 nM.

With `CC1(C)CCC2=C(O1)C(=O)c1c(O)cccc1C2=O`, the 50% growth inhibitory concentration (GI50) in data set [1] came to 1800 nM; in [2], 14000 nM; in [3] it was 3400 nM; in data set [4], 19000 nM.
